Laboratory results: ChEMBL document CHEMBL1148762, “Lysosome and HER3 (ErbB3) selective anticancer agent kahalalide F: semisynthetic modifications and antifungal lead-exploration studies” (J Med Chem, 2007)
pIC50: −log10 of the molar value. Converted amounts (≈) assume the structure as drawn. The source made the active and inactive calls. The calls are words filed in the database; no cut-off is given here.

Experiments:
[1] = test system: Fusarium oxysporum; test: Fungicidal activity against Fusarium oxysporum at 30 uM after 72 hrs by microtiter plate assay; type: functional, organism-based
How it was run: (§1)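 After 72 h of microtiter broth exposure at 30 µM, 20 µL from each well was plated onto compound-free potato dextrose agar and incubated 3 days at 28 °C. No regrowth was scored fungicidal; regrowth was scored fungistatic.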

[2] = test system: Fusarium solani; test: Fungicidal activity against Fusarium solani at 30 uM after 72 hrs by microtiter assay; type: functional, organism-based; how it was run: as §1
[3] = test system: Fusarium proliferatum; test: Fungistatic activity against Fusarium proliferatum at 30 uM after 72 hrs by microtiter plate assay; type: functional, organism-based
How it was run: (§2)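 Conidia come from 7-day potato dextrose agar cultures, filtered and set photometrically (625 nm) to 3 × 10^5 conidia/mL. They are exposed to compound at 30 µM in 96-well microdilution broth at 24 ± 1 °C under a 12 h photoperiod. After 72 h, 20 µL per well is subcultured on drug-free potato dextrose agar at 28 °C for 3 days. No regrowth is scored fungicidal; regrowth is scored fungistatic.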

[4] = test system: Fusarium oxysporum; test: Antimicrobial activity against Fusarium oxysporum at 30 uM after 72 hrs by microtiter assay; type: functional
How it was run: (§3)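 96-well microdilution broth assay with conidia (3 × 10^5 conidia/mL, harvested from 7-day PDA cultures and filtered) against F. oxysporum, F. proliferatum and F. solani at 0.3, 3 and 30 µM. Plates were held at 24 ± 1 °C under a 12 h photoperiod. Growth was read at 620 nm at 24, 48 and 72 h and reported as percent inhibition from mean absorbance with standard error.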

[5] = test system: Fusarium proliferatum; test: Antimicrobial activity against Fusarium proliferatum at 0.3 uM after 72 hrs by microtiter assay; type: functional; how it was run: as §3
[6] = test system: Fusarium oxysporum; test: Antimicrobial activity against Fusarium oxysporum at 0.3 uM after 48 hrs by microtiter assay; type: functional; how it was run: as §3
[7] = test system: Fusarium proliferatum; test: Antimicrobial activity against Fusarium proliferatum at 0.3 uM after 48 hrs by microtiter assay; type: functional; how it was run: as §3
[8] = test system: Aspergillus fumigatus; test: Antimicrobial activity against Aspergillus fumigatus ATCC 90906; type: functional, organism-based
[9] = test system: Fusarium solani; test: Antimicrobial activity against Fusarium solani at 3 uM after 72 hrs by microtiter assay; type: functional; how it was run: as §3
[10] = test system: Fusarium oxysporum; test: Fungistatic activity against Fusarium oxysporum at 30 uM after 72 hrs by microtiter plate assay; type: functional, organism-based; how it was run: as §2
[11] = test system: Fusarium solani; test: Antimicrobial activity against Fusarium solani at 30 uM after 72 hrs by microtiter assay; type: functional; how it was run: as §3
[12] = test system: Mycobacterium tuberculosis; test: Antibacterial activity against Mycobacterium tuberculosis H37Rv by micro plate alamar blue assay; type: functional
[13] = test system: Fusarium oxysporum; test: Antimicrobial activity against Fusarium oxysporum at 3 uM after 72 hrs by microtiter assay; type: functional; how it was run: as §3
[14] = test system: Fusarium proliferatum; test: Antimicrobial activity against Fusarium proliferatum at 30 uM after 72 hrs by microtiter assay; type: functional; how it was run: as §3
[15] = test system: Cryptococcus neoformans; test: Antimicrobial activity against Cryptococcus neoformans ATCC 90113; type: functional, organism-based
[16] = test system: Fusarium proliferatum; test: Antimicrobial activity against Fusarium proliferatum at 3 uM after 48 hrs by microtiter assay; type: functional; how it was run: as §3
[17] = test system: Fusarium solani; test: Antimicrobial activity against Fusarium solani at 0.3 uM after 72 hrs by microtiter assay; type: functional; how it was run: as §3
[18] = test system: Fusarium oxysporum; test: Antimicrobial activity against Fusarium oxysporum at 0.3 uM after 72 hrs by microtiter assay; type: functional; how it was run: as §3
[19] = test system: Fusarium oxysporum; test: Antimicrobial activity against Fusarium oxysporum at 30 uM after 48 hrs by microtiter assay; type: functional; how it was run: as §3
[20] = test system: Mycobacterium tuberculosis; test: Antibacterial activity against Mycobacterium tuberculosis H37Rv at 16 ug/mL by micro plate alamar blue assay; type: functional
How it was run: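 M. tuberculosis H37Rv ATCC 27294 grown in BACTEC 12B medium; microplate Alamar blue assay (MABA). Primary screen at a single concentration of 16 µg/mL, read as percent inhibition.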

[21] = test system: Fusarium oxysporum; test: Antimicrobial activity against Fusarium oxysporum at 3 uM after 48 hrs by microtiter assay; type: functional; how it was run: as §3
[22] = test system: Fusarium solani; test: Antimicrobial activity against Fusarium solani at 30 uM after 48 hrs by microtiter assay; type: functional; how it was run: as §3
[23] = test system: Fusarium proliferatum; test: Fungicidal activity against Fusarium proliferatum at 30 uM after 72 hrs by microtiter plate assay; type: functional, organism-based; how it was run: as §1
[24] = test system: Fusarium proliferatum; test: Antimicrobial activity against Fusarium proliferatum at 3 uM after 72 hrs by microtiter assay; type: functional; how it was run: as §3
[25] = test system: Candida albicans; test: Antimicrobial activity against Candida albicans ATCC 90028; type: functional, organism-based
[26] = test system: Mycobacterium intracellulare; test: Antimicrobial activity against Mycobacterium intracellular ATCC 23068; type: functional, organism-based
[27] = test system: Fusarium solani; test: Antimicrobial activity against Fusarium solani at 3 uM after 48 hrs by microtiter assay; type: functional; how it was run: as §3
[28] = test system: Fusarium proliferatum; test: Antimicrobial activity against Fusarium proliferatum at 30 uM after 48 hrs by microtiter assay; type: functional; how it was run: as §3
[29] = test system: Fusarium solani; test: Antimicrobial activity against Fusarium solani at 0.3 uM after 48 hrs by microtiter assay; type: functional; how it was run: as §3

How did the Activity [1] turn out when C/C=C1\NC(=O)[C@H](Cc2ccccc2)NC(=O)[C@@H](C(C)C)NC(=O)[C@@H]([C@@H](C)CC)NC(=O)[C@H](NC(=O)[C@H](NC(=O)[C@H](CCCN)NC(=O)[C@H]2CCCN2C(=O)[C@@H](NC(=O)[C@H](NC(=O)[C@H](NC(=O)[C@@H](NC(=O)CCCC(C)C)C(C)C)C(C)=O)C(C)C)C(C)C)[C@@H](C)CC)[C@@H](C)OC(=O)[C@H](C(C)C)NC1=O was run?
The Activity was “Active”.

What about the Activity [2] of the same compound?
The Activity was “Active”.

And the Activity [3]?
The Activity was “Active”.

Which inhibition at 30 µM [4] does the source give for C/C=C1\NC(=O)[C@H](Cc2ccccc2)NC(=O)[C@@H](C(C)C)NC(=O)[C@@H]([C@@H](C)CC)NC(=O)[C@H](NC(=O)[C@H](NC(=O)[C@H](CCCN)NC(=O)[C@H]2CCCN2C(=O)[C@@H](NC(=O)[C@H](NC(=O)[C@H](NC(=O)[C@@H](NC(=O)CCCC(C)C)C(C)C)[C@H](C)OC(C)=O)C(C)C)C(C)C)[C@@H](C)CC)[C@@H](C)OC(=O)[C@H](C(C)C)NC1=O here?
Its inhibition at 30 µM is 74.4%.

What about the inhibition at 0.3 µM [5] of the same compound?
Its inhibition at 0.3 µM is 0.3%.

What about the inhibition at 0.3 µM [6] of the same compound?
Its inhibition at 0.3 µM is 0%.

And the inhibition at 0.3 µM [7]?
Its inhibition at 0.3 µM is 0%.

And the pIC50 [8]?
The pIC50 was 5.47.

What about the MFC [8] of the same compound?
The MFC was 10 µM (≈ 15.2 µg/mL).

What about the MIC [8] of the same compound?
The MIC was 10 µM (≈ 15.2 µg/mL).

And the inhibition at 3 µM [9]?
The inhibition at 3 µM was 0%.

What about the Activity [10] of the same compound?
Its Activity is “Active”.

What about the inhibition at 30 µM [11] of the same compound?
Its inhibition at 30 µM is 96.7%.

What about the MIC [12] of the same compound?
The MIC was 15.4 µg/mL (≈ 10.1 µM).

And the inhibition at 3 µM [13]?
The inhibition at 3 µM was 0%.

And the inhibition at 30 µM [14]?
The inhibition at 30 µM was 34.7%.

What about the pIC50 [15] of the same compound?
The pIC50 was 5.72.

And the MFC [15]?
The MFC was 5 µM (≈ 7.6 µg/mL).

What about the MIC [15] of the same compound?
Its MIC is 5 µM (≈ 7.6 µg/mL).

What about the inhibition at 3 µM [16] of the same compound?
Its inhibition at 3 µM is 0%.

And the inhibition at 0.3 µM [17]?
The inhibition at 0.3 µM was 0%.

And the inhibition at 0.3 µM [18]?
The inhibition at 0.3 µM was 0%.

What about the Activity [2] of the same compound?
Its Activity is “Active”.

What about the inhibition at 30 µM [19] of the same compound?
Its inhibition at 30 µM is 78.5%.

What about the inhibition at 16 µg/mL [20] of the same compound?
Its inhibition at 16 µg/mL is 94%.

What about the inhibition at 3 µM [21] of the same compound?
The inhibition at 3 µM was 0%.

And the inhibition at 30 µM [22]?
The inhibition at 30 µM was 80.9%.

What about the Activity [23] of the same compound?
The Activity was “Active”.

And the inhibition at 3 µM [24]?
Its inhibition at 3 µM is 0.3%.

What about the pIC50 [25] of the same compound?
The pIC50 was 5.48.

What about the MFC [25] of the same compound?
The MFC was 20 µM (≈ 30.4 µg/mL).

And the MIC [25]?
The MIC was 10 µM (≈ 15.2 µg/mL).

And the pIC50 [26]?
Its pIC50 is 4.84.

What about the MBC [26] of the same compound?
Its MBC is > 20 µM.

What about the MIC [26] of the same compound?
Its MIC is > 20 µM.

And the inhibition at 3 µM [27]?
The inhibition at 3 µM was 0%.

What about the inhibition at 30 µM [28] of the same compound?
Its inhibition at 30 µM is 70.8%.

What about the inhibition at 0.3 µM [29] of the same compound?
Its inhibition at 0.3 µM is 0%.

What does the source list for C/C=C1\NC(=O)[C@H](Cc2ccccc2)NC(=O)[C@@H](C(C)C)NC(=O)[C@@H]([C@@H](C)CC)NC(=O)[C@H](NC(=O)[C@H](NC(=O)[C@H](CCCNCc2cccs2)NC(=O)[C@H]2CCCN2C(=O)[C@@H](NC(=O)[C@H](NC(=O)[C@H](NC(=O)[C@@H](NC(=O)CCCC(C)C)C(C)C)[C@H](C)O)C(C)C)C(C)C)[C@@H](C)CC)[C@@H](C)OC(=O)[C@H](C(C)C)NC1=O?
Activity [1]: Active; Activity [2]: Active; Activity [3]: Active
